# Data published in ChEMBL document CHEMBL4513216, “Probing the Open Global Health Chemical Diversity Library for Multistage-Active Starting Points for Next-Generation Antimalarials” (ACS Infect Dis, 2020).
# Experiment: Toxicity liver stage against HepG2, at 10uM
# Type: cell-based
# Design: test concentration 10 uM, cell line HepG2-A16-CD81EGFP
# Settings: human, HepG2-A16-CD81EGFP cells; read-out: INHIBITION
# Outline: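 Uninfected HepG2-A16-CD81EGFP cells, 3 × 10^3 per well, 1536-well, plated on prespotted compound at 10 μM final, parasite-free screening media added to match infected plates; puromycin 10 μM positive, DMSO 0.5% negative; run in parallel with 48 h PbLuc assay at 37 °C, 5% CO2; viability by CellTiter-Glo luminescence, normalized to controls.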
row,Compound,cytotoxicity at 10 µM
1,Cn1cnc(S(=O)(=O)N2C[C@H](OCC3CC3)[C@H]3OCCC[C@H]32)c1,-149%
2,Cc1nn(C)c(N(C)C)c1CNC1CCc2cc(F)ccc21 (stereo not given),-15.4%
3,Cc1cc(C)c2ncc(C#N)c(NC3CCN(CC(N)=O)CC3)c2c1,-4.38%
4,Cc1noc(C)c1CN1CCc2ncc(Cn3cccn3)n2CC1,2.65%
5,CN(C)C(=O)c1cnn2c1OCCC2,-6.59%
6,CC(C)CNc1nc2c(cc1C(=O)NCC1CC1)CCNCC2,-2.79%
7,CC(=O)c1ccc(S(=O)(=O)N2CCC(c3n[nH]c(C)n3)CC2)cc1,-5.24%
8,COCC1CN(S(=O)(=O)Cc2ccccc2)Cc2c1cnn2C (stereo not given),-3.61%
9,Cc1nc(-c2cnn(C)c2)nc2c1CN(C(=O)c1cccn1C)CC2,4.87%
10,O=C(NC1CCCC1)N1C[C@H]2CN(c3ccncc3)C[C@@]2(C(=O)O)C1,11.3%
11,COCC(=O)N1CCC2(CC1)CC(COC)N(c1ncccn1)C2 (stereo not given),6.85%
12,Cc1sc(Br)cc1S(=O)(=O)NCc1ccccn1,-3.85%
13,CN(c1cccnn1)[C@@H]1CC[C@@H]2CN(Cc3ccccc3C(=O)O)C[C@@H]21,7.43%
14,O=C(O)Cn1ccc(=O)c2cc(Cl)ccc21,-17.1%
15,CCc1n[nH]c(C2CN(C(=O)c3ccc(NC4CC4)nc3)CCO2)n1 (stereo not given),5.77%
16,CCn1cc(-c2nccnc2C2CCCN(C(C)=O)C2)cn1 (stereo not given),-6.03%
17,Cc1ccnc(C2(C)CCCN2C(=O)c2cnccn2)n1 (stereo not given),-34%
18,CC(=O)NC1CCN(C(=O)c2cnc(COc3ccccc3)nc2O)C1 (stereo not given),-5.3%
19,CCN(Cc1nc2c(cnn2C)c(=O)[nH]1)Cc1ccco1,-2.8%
20,O=C(NC[C@H]1Cn2c(-c3ccccc3)cnc2CO1)C1CC1,-3.01%
21,CC(C)(CN)NS(=O)(=O)c1cccc(F)c1F,-5.7%
22,Cc1nc(C)n(CC2CN(c3ncnc4[nH]ccc34)CCO2)n1 (stereo not given),0.433%
23,O=C(Cn1cc(-c2ccccc2)ncc1=O)Nc1ccncc1,11%
24,Cc1noc(C)c1CCC(=O)N1CCCC(n2ccnc2C)C1 (stereo not given),10.9%
25,c1ccc(-c2nnc(CN3CCCC(Cn4cncn4)C3)o2)cc1 (stereo not given),-7.51%
26,CCCn1cnnc1CNCc1c[nH]nc1-c1ccc(F)cc1,2.69%
27,CS(=O)(=O)NC[C@H]1Cn2c(-c3ccc(F)cc3)cnc2CO1,-7.47%

row,Compound,cytotoxicity at 10 µM
1,O=C(N1CCC2(CC1)[C@H](O)C[C@@H]2O)C1(c2ccccc2F)CC1,6.1%
2,CC(=O)Nc1nc(CS(=O)(=O)Cc2ccccc2)cs1,-3.39%
3,Cc1cc(NC(=O)CCN2CCCCC2Cn2cncn2)no1 (stereo not given),4.23%
4,O=C(c1ccc[nH]1)N(Cc1ccc(O)cc1)CC1CC1,8.43%
5,O=C(N[C@H]1CN(C2CCOCC2)C[C@@H]1C1CC1)c1ccon1,5.21%
6,Cc1nc(CN(C)C(=O)c2cc(C)sc2NC(=O)C(C)(C)C)no1,3.81%
7,O=C(NCc1ccc(OCC2CC2)nc1)Nc1c(F)cccc1F,9.47%
8,Cn1cc(NC(=O)N2CCC(NS(C)(=O)=O)CC2)ccc1=O,-7.05%
9,COc1ccnc(N(C)Cc2c(C)noc2C)n1,-3.84%
10,O=C(c1ccc2c(c1)OCO2)N1CCC(Nc2cccnn2)CC1,-15.6%
11,Cc1cccnc1CCNC(=O)[C@@]12CNC[C@@H]1CN(S(C)(=O)=O)C2,-0.973%
12,CN(CCCc1cc(-c2ccccc2)n[nH]1)C(=O)CCCn1cncn1,-147%
13,CCCC(=O)N1Cc2ccccc2CC2(CCN(C)C2)C1 (stereo not given),2.71%
14,C[C@]1(O)CCN(Cc2ncccc2F)C[C@@H]1Oc1cccc(F)c1,-1.37%
15,CCn1c(=O)[nH]c2cn(-c3cccc(Cl)c3)c(=O)n21,0.0452%
16,CCOCC1CN(S(=O)(=O)CC)Cc2nn(C)cc21 (stereo not given),-111%
17,CN(C)C(=O)CN1CCC(c2c(C(N)=O)sc3ncccc23)C1 (stereo not given),8.42%
18,CC(C)(C)c1cc(CN2C[C@@H]3CC[C@H]2CN(Cc2cscn2)C3)n[nH]1,5.13%
19,CCn1cc(-n2cc3nc(N4CCC(O)CC4)[nH]cc-3c2=O)cn1,5.01%
20,O=C1CN(C(=O)C2CN(c3cccc(Cl)c3)CCO2)CCN1 (stereo not given),-1.77%
21,CNC(=O)C1CN(c2cc(C)ncn2)CCN1Cc1ccccc1 (stereo not given),10%
22,CCOc1cccc(NC(=O)c2cc(C)on2)n1,-2.14%
23,CCO[C@@H]1CCN(C(=O)c2cscn2)[C@@H]1Cc1cnn(C)c1,4.84%
24,O=C(O)CNc1cc(-c2cc(C(=O)NC3CC3)ccn2)c2cc[nH]c2n1,-5.2%
25,O=C(C1CCOC1)N1CCN(CC2CC2)c2ccccc21 (stereo not given),8.93%
26,Cc1noc(C)c1CN1C[C@H]2CN(Cc3cccc(F)c3)C[C@H]2C1,-114%
27,CCN(Cc1ccoc1)C(=O)c1cc2c(c(S(N)(=O)=O)c1)CCC2,-4.97%

row,Compound,cytotoxicity at 10 µM
1,CCc1cc(C(=O)N2CCCC(c3[nH]ncc3S(C)(=O)=O)C2)no1 (stereo not given),-0.335%
2,CC(=O)Nc1c(C)noc1C=Cc1ccc(S(=O)(=O)N2CCCC2)cc1,0.931%
3,N#Cc1ccc(OC2CCN(C(=O)COCC3CCCO3)CC2)cc1 (stereo not given),12.9%
4,CC(C)c1noc(C(C)N2CCN(CCc3ccncc3)CC2)n1 (stereo not given),2.16%
5,O=C(NCc1cccs1)[C@@H]1CC[C@@H]2[C@@H](CCN2C2CCOCC2)O1,0.37%
6,O=C(O)c1csc(S(=O)(=O)N2CCCc3ccc(F)cc32)c1,16.6%
7,COc1cccc(CCC2CCCN(C(=O)c3cnccn3)C2)c1 (stereo not given),13.7%
8,COc1ccc(OCCCNC(=O)NCc2csc(C)n2)cc1,-7.54%
9,Cc1noc(C)c1CN1CCCC1c1nnc2ccccn12 (stereo not given),-1.73%
10,CN1CCC2(CCCN(S(=O)(=O)c3ccc(-c4cnco4)s3)C2)C1 (stereo not given),-7.56%
11,CC(=O)Nc1ccc2nc(CN(C)Cc3snnc3C)ccc2c1,-12.8%
12,CCc1nnc2n1CCN(CC(O)c1ccc3c(c1)OCCO3)C2 (stereo not given),-7.3%
13,CCc1nc(C(=O)N2CCN(C(=O)CCc3ccccc3)CC2)c[nH]1,5.92%
14,COc1cc2nc(C)sc2cc1NC(=O)C(C)NC(N)=O (stereo not given),-9.93%
15,CC(C)c1noc(OCC(=O)N(C)C(C)C)n1,-12.6%
16,CCCc1nnc(NC(C)c2ccc(F)cc2)o1 (stereo not given),2.08%
17,N#Cc1cccc(S(=O)(=O)NC(=O)C2CC(c3ccccc3)=NO2)c1 (stereo not given),1.85%
18,COc1cccc(-c2cc(C(=O)NCCCC(F)(F)F)[nH]n2)c1,-13.9%
19,CC(C)c1nc(C(=O)N2CCCC(N)CC2)cs1 (stereo not given),-2.56%
20,CC(SCCC(=O)NC(N)=O)c1c(F)cccc1F (stereo not given),6.93%
21,CCc1nc(C)c(C(=O)NCCNc2cnccn2)s1,-4.64%
22,CN(CCCc1cc(-c2cccc(F)c2)n[nH]1)C(=O)CCn1cncn1,-132%
23,CCC[C@H]1CN(S(C)(=O)=O)C[C@@H]1NC(=O)COC(C)C,-1.09%
24,O=C(c1ccsc1)N1C[C@@H]2OCCN(CCN3CCCC3)[C@@H]2C1,-73.7%
25,COc1cccc(-c2nc3c([nH]2)CC(C)(C)CNC3=O)c1OC,-5.82%
26,Cn1ccnc1COc1ccc(NC(=O)C2CCCO2)cc1 (stereo not given),-14.9%
